{"data": "Published values collected from several papers", "target": "Serine/threonine-protein kinase ULK2 (ULK2, Homo sapiens, UniProt Q8IYT8)", "Sequence (Q8IYT8 1-1036, as in one of the studies)": "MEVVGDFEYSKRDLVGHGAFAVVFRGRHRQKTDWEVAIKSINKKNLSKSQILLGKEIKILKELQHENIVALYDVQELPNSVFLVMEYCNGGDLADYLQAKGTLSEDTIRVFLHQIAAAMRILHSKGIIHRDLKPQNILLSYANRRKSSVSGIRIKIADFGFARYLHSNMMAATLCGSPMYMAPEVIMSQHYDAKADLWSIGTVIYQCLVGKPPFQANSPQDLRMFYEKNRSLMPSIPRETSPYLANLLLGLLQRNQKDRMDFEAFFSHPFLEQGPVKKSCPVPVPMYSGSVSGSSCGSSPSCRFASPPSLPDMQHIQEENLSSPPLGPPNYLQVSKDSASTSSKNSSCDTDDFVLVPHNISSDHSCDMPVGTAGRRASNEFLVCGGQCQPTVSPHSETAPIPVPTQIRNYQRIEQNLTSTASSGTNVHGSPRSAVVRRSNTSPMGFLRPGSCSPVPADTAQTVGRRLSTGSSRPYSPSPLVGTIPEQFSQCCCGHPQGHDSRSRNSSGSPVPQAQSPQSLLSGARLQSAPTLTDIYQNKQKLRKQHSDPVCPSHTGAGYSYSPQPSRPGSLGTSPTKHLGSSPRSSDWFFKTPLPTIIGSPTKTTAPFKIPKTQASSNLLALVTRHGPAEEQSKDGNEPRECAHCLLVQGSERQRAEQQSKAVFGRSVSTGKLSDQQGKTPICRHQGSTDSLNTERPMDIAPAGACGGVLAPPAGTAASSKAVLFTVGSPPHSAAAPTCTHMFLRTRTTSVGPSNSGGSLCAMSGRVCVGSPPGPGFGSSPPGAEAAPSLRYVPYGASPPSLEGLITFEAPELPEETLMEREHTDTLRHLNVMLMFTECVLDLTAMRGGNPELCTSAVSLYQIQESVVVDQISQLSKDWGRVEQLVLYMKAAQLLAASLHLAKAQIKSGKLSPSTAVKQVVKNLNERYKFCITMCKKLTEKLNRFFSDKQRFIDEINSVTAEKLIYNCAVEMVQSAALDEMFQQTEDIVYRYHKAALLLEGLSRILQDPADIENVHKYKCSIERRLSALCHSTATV", "note": "Compare with care: the assays were run in different laboratories."}
{"Structure (SMILES)": "COc1cc(Nc2ncc(F)c(Nc3ccc4c(n3)NC(=O)C(C)(C)O4)n2)cc(OC)c1OC", "observed": "binding", "concentration": "10 µM", "measurement": "inhibition", "value": "100%"}
{"Structure (SMILES)": "C#Cc1n[nH]c2c(-c3cn([C@@H](C)c4ccccc4)c(=O)[nH]c3=O)cc(F)cc12", "observed": "enzyme activity", "mode": "inhibitor", "concentration": "0.1 µM", "measurement": "inhibition", "value": "-3.5%"}
{"Structure (SMILES)": "O=c1[nH]c2ccccc2n1C1CCN(Cc2ccc(-c3[nH]c4cc5ncnc5cc4nc3-c3ccccc3)cc2)CC1", "observed": "cell-free assay", "concentration": "0.5 µM", "measurement": "remaining signal", "value": "106%"}
{"Structure (SMILES)": "Nc1ncc(-c2nc(N3CCOCC3)nc(N3CCOCC3)n2)c(C(F)F)n1", "observed": "binding", "technique": "competition with immobilised ligand", "concentration": "10 µM", "measurement": "remaining binding", "value": "72%"}
{"Structure (SMILES)": "CC(C)(C)c1cc(C=C(C#N)C#N)cc(Br)c1O", "observed": "enzyme activity", "mode": "inhibitor", "concentration": "0.5 µM", "measurement": "remaining activity", "value": "103%"}
{"Structure (SMILES)": "Cc1nn(C)cc1-c1nc2c(N3CCN(Cc4ccc(Cl)cc4)CC3)c(Cl)cnc2[nH]1", "observed": "binding", "technique": "competition with immobilised ligand", "concentration": "1 µM", "measurement": "remaining binding", "value": "100%"}
{"Structure (SMILES)": "C#Cc1n[nH]c2c(-c3cn(C(C)c4ccccn4)c(=O)[nH]c3=O)cc(F)cc12 (stereo not drawn)", "observed": "enzyme activity", "mode": "inhibitor", "concentration": "1 µM", "measurement": "inhibition", "value": "8.6%"}
{"Structure (SMILES)": "COc1ncccc1-c1cnn2ccc(N3CCN(C(=O)OC(C)C)CC3)nc12", "observed": "binding", "technique": "competition with immobilised ligand", "concentration": "1 µM", "measurement": "remaining binding", "value": "70%"}
{"Structure (SMILES)": "Cn1cncc1[C@](O)(COc1ccc(C#N)cc1-c1ccc(OC(F)(F)F)cc1)c1ccc(C#N)cc1", "observed": "cell-free assay", "technique": "competition with immobilised ligand", "concentration": "1 µM", "measurement": "remaining binding", "value": "100%"}
